Experimental data from ChEMBL document CHEMBL5576114, “Inhibition of DXR in the MEP pathway with lipophilic N-alkoxyaryl FR900098 analogs” (RSC Med Chem, 2024).
In brackets after ≈: the same amount, converted by molar mass.

Legend:
Plasmodium falciparum = test: Antiplasmodial activity against Plasmodium falciparum 3D7 assessed as reduction in parasite growth by measuring DNA content after 3 days by PicoGreen staining based FLUOstar omega microplate reader analysis; type: functional, organism-based; details: 3D7, 72 h
Procedure, shortened: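 Asynchronous cultures in 2% hematocrit, RPMI-1640 complete medium with 0.5% Albumax, under 5% O2/5% CO2/90% N2 at 37 °C. Diluted to 0.5% parasitemia, inhibitors 1.2 nM to 492.4 µM added at start. Growth read after 3 days as DNA content by PicoGreen fluorescence (485/528 nm). IC50 from 4-parameter nonlinear regression; technical duplicate, biological triplicate.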

[1] = test system: Mycobacterium tuberculosis; test: Antibacterial activity against Mycobacterium tuberculosis H37Rv assessed as reduction in bacterial growth incubated for 2 weeks by macroscopic plate reader analysis; type: functional; details: 336 h
Procedure, shortened: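 H37Rv grown in 7H9 broth with 0.08% NaCl, 0.4% glucose, 0.05% casitone and 0.05% tyloxapol, then diluted 1:500. Compounds were made as 20 mg/mL DMSO stocks and run as eleven 2-fold serial dilutions. Plates were held 2 weeks at 37 °C and MIC99 was read macroscopically. Three independent measurements.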

[2] = biological target: T1, 1-deoxy-D-xylulose 5-phosphate reductoisomerase, apicoplastic (Plasmodium falciparum (isolate 3D7), UniProt Q8IKG4); test: Inhibition of Plasmodium falciparum DXR expressed in Escherichia coli BL21 CodonPlus (DE3)-RIL cells using DOXP as substrate in presence of NADPH by UV-visible spectrophotometry
T1 sequence (Q8IKG4 whole entry): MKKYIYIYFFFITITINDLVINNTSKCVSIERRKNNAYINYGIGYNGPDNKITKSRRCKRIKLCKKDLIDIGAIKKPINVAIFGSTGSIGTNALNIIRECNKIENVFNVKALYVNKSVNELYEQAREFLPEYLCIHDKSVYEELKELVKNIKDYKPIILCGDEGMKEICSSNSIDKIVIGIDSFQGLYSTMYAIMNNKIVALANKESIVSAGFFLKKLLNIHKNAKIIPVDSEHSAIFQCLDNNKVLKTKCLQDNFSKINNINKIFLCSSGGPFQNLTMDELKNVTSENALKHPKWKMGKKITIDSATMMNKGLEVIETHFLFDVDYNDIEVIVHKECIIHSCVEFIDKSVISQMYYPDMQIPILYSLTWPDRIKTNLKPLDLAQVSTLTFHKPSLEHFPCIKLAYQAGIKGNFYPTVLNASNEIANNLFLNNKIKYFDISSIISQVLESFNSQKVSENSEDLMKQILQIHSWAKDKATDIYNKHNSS

[3] = biological target: T2, 1-deoxy-D-xylulose 5-phosphate reductoisomerase (Mycobacterium tuberculosis) (UniProt P9WNS1); test: Inhibition of Mycobacterium tuberculosis DXR expressed in Escherichia coli BL21 CodonPlus (DE3)-RIL cells assessed as remaining activity using DOXP as substrate at 100 uM in presence of NADPH by UV-visible spectrophotometry relative to control
T2 sequence (whole entry): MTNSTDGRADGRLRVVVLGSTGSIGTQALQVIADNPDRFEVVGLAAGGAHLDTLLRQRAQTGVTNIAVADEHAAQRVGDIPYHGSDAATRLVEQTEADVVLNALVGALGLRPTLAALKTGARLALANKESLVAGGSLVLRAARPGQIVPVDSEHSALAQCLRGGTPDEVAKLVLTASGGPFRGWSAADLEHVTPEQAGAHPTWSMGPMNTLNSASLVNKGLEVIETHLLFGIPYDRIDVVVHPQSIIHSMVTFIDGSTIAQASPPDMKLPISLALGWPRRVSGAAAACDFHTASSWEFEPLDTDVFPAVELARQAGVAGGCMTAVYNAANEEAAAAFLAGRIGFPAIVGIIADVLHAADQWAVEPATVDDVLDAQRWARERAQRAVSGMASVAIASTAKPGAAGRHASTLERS
Procedure, shortened: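 Recombinant MtbDXR (pET101/D-TOPO in E. coli BL21 CodonPlus (DE3)-RIL, IMAC-purified) at 0.89 µM in 100 mM MES pH 6.5, 25 mM MgCl2, 150 µM NADPH, 47 µM DOXP, 37 °C. Inhibitor was tested at a single 100 µM. NADPH oxidation was followed at 340 nm, and percent remaining activity was reported. Technical duplicates.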

[4] = biological target: T3, 1-deoxy-D-xylulose 5-phosphate reductoisomerase, apicoplastic (Plasmodium falciparum (isolate 3D7)) (UniProt Q8IKG4); test: Inhibition of Plasmodium falciparum DXR expressed in Escherichia coli BL21 CodonPlus (DE3)-RIL cells using DOXP as substrate at 100 uM in presence of NADPH by UV-visible spectrophotometry relative to control
T3 sequence (whole entry): T1 sequence (Q8IKG4 whole entry)
Procedure, shortened: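 PfDXR single-point test at 100 µM inhibitor. Conditions: 0.86 µM IMAC-purified enzyme, 100 mM Tris pH 7.8, 25 mM MgCl2, 150 µM NADPH, 37 °C. Reaction was started with 144 µM DOXP, and NADPH oxidation was monitored at 340 nm. Percent remaining activity was reported; technical duplicates.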

[5] = biological target: T3, 1-deoxy-D-xylulose 5-phosphate reductoisomerase, apicoplastic (Plasmodium falciparum (isolate 3D7)); test: Inhibition of Plasmodium falciparum DXR expressed in Escherichia coli BL21 CodonPlus (DE3)-RIL cells assessed as remaining activity using DOXP as substrate at 100 uM in presence of NADPH by UV-visible spectrophotometry relative to control
Procedure, shortened: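 Recombinant His-tagged PfDXR purified by TALON affinity. Assay at 37 °C in 100 mM Tris pH 7.8, 25 mM MgCl2, 0.86 µM enzyme, 150 µM NADPH; reaction started with 144 µM DOXP. NADPH oxidation followed at 340 nm. Single inhibitor concentration 100 µM, given as percent remaining activity; technical duplicates.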

SMILES	IC50 (Plasmodium falciparum) [µM]	MIC [1] [µM]	IC50 [2] [µM]	Activity [3] [%]	inhibition [4] [%]	Activity [5] [%]
CC(=O)N(CCC(c1ccc(Cl)c(Cl)c1)P(=O)(OCOC(=O)C(C)(C)C)OCOC(=O)C(C)(C)C)OCCCCc1ccccc1 (centres undefined)	13.9	17.8 (≈ 12.5 µg/mL)	–	–	–	–
CC(=O)N(CCC(c1ccc(Cl)c(Cl)c1)P(=O)(O)O)OC(C)c1ccc(Cl)cc1 (centres undefined)	68.6	72 (≈ 34.6 µg/mL)	20.4	66.2	> 90	–
CC(=O)N(O)CCC(c1ccc(Cl)c(Cl)c1)P(=O)(O)O (centres undefined)	18.6	> 266	13.6	15.7	> 90	–
CC(=O)N(CCC(c1ccc(Cl)c(Cl)c1)P(=O)(O)O)OCc1ccc(-c2ccc(C(C)C)cc2)cc1 (centres undefined)	38.1	45 (≈ 24.8 µg/mL)	–	63.2	–	56.1
CC(=O)N(CCC(c1ccc(Cl)c(Cl)c1)P(=O)(O)O)OC(C)c1ccccc1 (centres undefined)	3.6	> 208	16.8	64.6	> 90	–
CC(=O)N(CCC(c1ccc(Cl)c(Cl)c1)P(=O)(OCOC(=O)C(C)(C)C)OCOC(=O)C(C)(C)C)OC(C)c1ccc(F)cc1 (centres undefined)	21.2	6.6 (≈ 4.57 µg/mL)	–	–	–	–
CC(=O)N(CCC(c1ccc(Cl)c(Cl)c1)P(=O)(O)O)OC(C)c1ccc(C(F)(F)F)cc1 (centres undefined)	79.2	> 91	–	59.6	–	74.7
CC(=O)N(CCC(c1ccc(Cl)c(Cl)c1)P(=O)(O)O)OCc1ccc(Br)cc1 (centres undefined)	67.8	> 92	–	72.3	–	53.1
CC(=O)N(CCC(c1ccc(Cl)c(Cl)c1)P(=O)(O)O)OCc1ccc2ccccc2c1 (centres undefined)	60.9	24.2 (≈ 11.7 µg/mL)	–	82.1	–	46.6
CC(=O)N(CCC(c1ccc(Cl)c(Cl)c1)P(=O)(OCOC(=O)C(C)(C)C)OCOC(=O)C(C)(C)C)OC(C)c1ccc(C(F)(F)F)cc1 (centres undefined)	23.8	> 134	–	–	–	–
CC(=O)N(CCC(c1ccc(Cl)c(Cl)c1)P(=O)(O)O)OCCCCc1ccccc1 (centres undefined)	63.3	3.1 (≈ 1.47 µg/mL)	–	99.1	–	25.6
CC(=O)N(CCC(c1ccc(Cl)c(Cl)c1)P(=O)(O)O)OCc1ccc(-c2ccccc2)cc1 (centres undefined)	86.4	23.1 (≈ 11.7 µg/mL)	–	93.9	–	27
CC(=O)N(CCC(c1ccc(Cl)c(Cl)c1)P(=O)(O)O)OCc1ccccc1 (centres undefined)	31.5	> 214	–	34.2	–	26.7
